Data set [1] deals with Mitogen-activated protein kinase kinase kinase 14 (Homo sapiens), Q99558 [S549D]. In words: Inhibition of human NIK kinase domain S549D mutant.
Data set [2] has as its target T1, Inhibitor of nuclear factor kappa-B kinase subunit epsilon (Homo sapiens, UniProt Q14164).
T1 sequence (Q14164 whole entry): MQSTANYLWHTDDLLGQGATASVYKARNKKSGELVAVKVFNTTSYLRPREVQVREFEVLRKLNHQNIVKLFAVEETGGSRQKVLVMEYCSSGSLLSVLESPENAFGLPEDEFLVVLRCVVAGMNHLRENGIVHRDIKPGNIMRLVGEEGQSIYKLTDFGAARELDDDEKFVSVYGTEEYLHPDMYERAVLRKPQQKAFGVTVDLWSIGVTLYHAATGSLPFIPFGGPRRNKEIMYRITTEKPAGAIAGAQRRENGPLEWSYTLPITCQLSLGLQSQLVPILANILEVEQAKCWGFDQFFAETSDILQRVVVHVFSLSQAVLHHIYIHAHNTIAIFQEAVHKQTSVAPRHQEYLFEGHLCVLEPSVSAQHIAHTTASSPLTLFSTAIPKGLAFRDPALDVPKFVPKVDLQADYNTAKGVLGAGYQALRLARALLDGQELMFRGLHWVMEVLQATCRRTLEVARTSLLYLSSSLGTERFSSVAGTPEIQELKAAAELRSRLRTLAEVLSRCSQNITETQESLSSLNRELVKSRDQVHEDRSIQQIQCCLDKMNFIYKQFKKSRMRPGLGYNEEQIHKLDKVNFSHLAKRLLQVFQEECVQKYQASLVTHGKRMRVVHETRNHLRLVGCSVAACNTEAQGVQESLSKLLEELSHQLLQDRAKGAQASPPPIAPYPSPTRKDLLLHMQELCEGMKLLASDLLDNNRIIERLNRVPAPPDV
The experiment in a line: Inhibition of recombinant human full-length N-terminal GST-fused/His6-tagged IKKepsilon (M1 to V716 residues) expressed in Sf9 insect cells using ERLLDDRHDSGLDSMKDEE peptide as substrate measured after 60 mins by ADP-Glo kinase assay.

Data set [3] in a line: Cytotoxicity against human SKBR3 cells assessed as cell viability at 100 uM after 6 hrs by CellTiter Glo luminescent assay relative to control. It counts as cell-based, SK-BR-3. Conditions: read-out: Activity. The method, boiled down: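 Cells seeded at 5 x 10^3 per well and exposed for 6 h to the compound (10, 25, 50 or 100 µM) or to DMSO vehicle. Viability was read as intracellular ATP by CellTiter Glo luminescence.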
For orientation: In ATP-based viability assays light output follows the ATP content of the culture.

Data set [4] has as its target Serine/threonine-protein kinase B-raf (Homo sapiens, UniProt P15056). In words: Inhibition of wild-type B-RAF (unknown origin).
The target in data set [5] is Epidermal growth factor receptor (Homo sapiens, UniProt P00533). The experiment in a line: Inhibition of wild-type EGFR (unknown origin).
Epidermal growth factor receptor, sequence (P00533 whole entry): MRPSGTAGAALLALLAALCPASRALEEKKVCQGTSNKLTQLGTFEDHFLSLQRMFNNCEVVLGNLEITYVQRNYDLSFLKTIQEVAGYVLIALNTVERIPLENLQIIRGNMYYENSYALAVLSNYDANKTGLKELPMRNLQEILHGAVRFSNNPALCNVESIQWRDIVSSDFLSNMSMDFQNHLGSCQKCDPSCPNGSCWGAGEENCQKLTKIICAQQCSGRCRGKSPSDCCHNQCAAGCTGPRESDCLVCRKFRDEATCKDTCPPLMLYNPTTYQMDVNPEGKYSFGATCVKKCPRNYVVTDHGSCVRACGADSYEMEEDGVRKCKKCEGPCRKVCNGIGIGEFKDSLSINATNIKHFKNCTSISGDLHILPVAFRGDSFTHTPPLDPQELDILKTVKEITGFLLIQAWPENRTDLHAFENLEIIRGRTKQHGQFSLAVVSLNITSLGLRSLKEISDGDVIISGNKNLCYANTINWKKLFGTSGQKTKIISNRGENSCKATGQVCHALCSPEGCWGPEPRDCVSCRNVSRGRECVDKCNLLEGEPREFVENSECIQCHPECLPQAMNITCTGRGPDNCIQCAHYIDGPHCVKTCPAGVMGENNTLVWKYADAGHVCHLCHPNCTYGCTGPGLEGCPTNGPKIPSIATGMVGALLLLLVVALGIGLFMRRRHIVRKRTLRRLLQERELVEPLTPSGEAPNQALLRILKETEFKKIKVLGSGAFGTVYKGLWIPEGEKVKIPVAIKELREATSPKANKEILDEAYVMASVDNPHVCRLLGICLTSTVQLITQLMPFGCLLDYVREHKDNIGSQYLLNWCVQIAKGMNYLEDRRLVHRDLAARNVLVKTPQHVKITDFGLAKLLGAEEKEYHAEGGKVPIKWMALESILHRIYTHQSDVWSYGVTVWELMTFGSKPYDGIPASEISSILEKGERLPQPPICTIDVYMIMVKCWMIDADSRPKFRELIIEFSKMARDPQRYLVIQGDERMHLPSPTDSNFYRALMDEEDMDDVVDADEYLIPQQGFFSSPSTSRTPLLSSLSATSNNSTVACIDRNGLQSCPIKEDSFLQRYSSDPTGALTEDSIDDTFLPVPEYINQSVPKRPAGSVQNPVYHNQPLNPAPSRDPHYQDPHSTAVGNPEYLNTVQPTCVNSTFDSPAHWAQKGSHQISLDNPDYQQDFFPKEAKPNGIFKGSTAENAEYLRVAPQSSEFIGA
For data set [6], the target named is Mitogen-activated protein kinase 1 (Homo sapiens, UniProt P28482). In words: Inhibition of ERK2 (unknown origin).
Mitogen-activated protein kinase 1, sequence (P28482 whole entry): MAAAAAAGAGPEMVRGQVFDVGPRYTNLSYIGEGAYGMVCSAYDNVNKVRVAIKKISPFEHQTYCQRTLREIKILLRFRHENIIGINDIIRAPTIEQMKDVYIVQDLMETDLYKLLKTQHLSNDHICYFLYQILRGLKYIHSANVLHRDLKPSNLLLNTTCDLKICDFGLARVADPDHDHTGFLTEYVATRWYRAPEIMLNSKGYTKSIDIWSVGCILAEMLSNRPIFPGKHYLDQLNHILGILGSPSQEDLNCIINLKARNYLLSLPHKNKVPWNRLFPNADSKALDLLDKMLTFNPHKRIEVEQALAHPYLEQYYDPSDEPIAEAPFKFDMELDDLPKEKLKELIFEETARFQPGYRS
For data set [7], the target named is Homeodomain-interacting protein kinase 1 (Homo sapiens, UniProt Q86Z02). The experiment in a line: Inhibition of HIPK1 (unknown origin).
Homeodomain-interacting protein kinase 1, sequence (Q86Z02 whole entry): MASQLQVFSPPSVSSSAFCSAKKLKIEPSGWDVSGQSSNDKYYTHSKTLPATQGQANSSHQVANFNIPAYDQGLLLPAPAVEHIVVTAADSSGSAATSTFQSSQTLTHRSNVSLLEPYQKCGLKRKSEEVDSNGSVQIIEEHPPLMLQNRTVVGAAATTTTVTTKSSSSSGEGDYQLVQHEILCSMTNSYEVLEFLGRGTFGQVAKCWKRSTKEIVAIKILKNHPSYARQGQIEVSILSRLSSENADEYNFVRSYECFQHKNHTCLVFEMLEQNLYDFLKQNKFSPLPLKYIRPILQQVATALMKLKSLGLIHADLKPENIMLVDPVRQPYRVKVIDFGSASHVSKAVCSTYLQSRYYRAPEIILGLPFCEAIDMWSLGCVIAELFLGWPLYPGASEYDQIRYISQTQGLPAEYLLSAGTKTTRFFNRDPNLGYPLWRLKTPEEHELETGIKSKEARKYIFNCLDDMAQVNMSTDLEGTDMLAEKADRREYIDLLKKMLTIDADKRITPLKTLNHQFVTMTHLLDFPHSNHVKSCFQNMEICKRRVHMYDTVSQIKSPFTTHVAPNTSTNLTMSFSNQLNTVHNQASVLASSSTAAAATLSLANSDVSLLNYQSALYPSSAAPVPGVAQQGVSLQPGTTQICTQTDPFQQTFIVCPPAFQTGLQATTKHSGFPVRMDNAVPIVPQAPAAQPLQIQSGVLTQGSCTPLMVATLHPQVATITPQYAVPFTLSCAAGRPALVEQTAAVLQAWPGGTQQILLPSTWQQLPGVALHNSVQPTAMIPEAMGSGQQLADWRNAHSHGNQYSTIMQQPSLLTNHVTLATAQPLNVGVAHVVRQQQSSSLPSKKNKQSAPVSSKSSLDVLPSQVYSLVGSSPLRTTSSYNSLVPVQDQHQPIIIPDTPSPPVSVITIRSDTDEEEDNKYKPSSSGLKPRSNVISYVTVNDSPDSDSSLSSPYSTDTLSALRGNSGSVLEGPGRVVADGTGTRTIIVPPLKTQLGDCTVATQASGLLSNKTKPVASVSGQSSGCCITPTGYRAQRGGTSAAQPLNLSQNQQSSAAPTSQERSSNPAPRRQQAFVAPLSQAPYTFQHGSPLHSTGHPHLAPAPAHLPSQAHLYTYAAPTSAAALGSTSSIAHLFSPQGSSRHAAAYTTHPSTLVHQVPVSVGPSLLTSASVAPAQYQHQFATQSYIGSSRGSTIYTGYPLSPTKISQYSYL

Activity calls are given as the source filed them. No cut-off for these calls is given here. Where only a bound is given, the exact number is not on record here.

Mitogen-activated protein kinase kinase kinase 14 (Homo sapiens), Q99558 [S549D], sequence (Q99558 whole entry S549D, the tested form may be a part): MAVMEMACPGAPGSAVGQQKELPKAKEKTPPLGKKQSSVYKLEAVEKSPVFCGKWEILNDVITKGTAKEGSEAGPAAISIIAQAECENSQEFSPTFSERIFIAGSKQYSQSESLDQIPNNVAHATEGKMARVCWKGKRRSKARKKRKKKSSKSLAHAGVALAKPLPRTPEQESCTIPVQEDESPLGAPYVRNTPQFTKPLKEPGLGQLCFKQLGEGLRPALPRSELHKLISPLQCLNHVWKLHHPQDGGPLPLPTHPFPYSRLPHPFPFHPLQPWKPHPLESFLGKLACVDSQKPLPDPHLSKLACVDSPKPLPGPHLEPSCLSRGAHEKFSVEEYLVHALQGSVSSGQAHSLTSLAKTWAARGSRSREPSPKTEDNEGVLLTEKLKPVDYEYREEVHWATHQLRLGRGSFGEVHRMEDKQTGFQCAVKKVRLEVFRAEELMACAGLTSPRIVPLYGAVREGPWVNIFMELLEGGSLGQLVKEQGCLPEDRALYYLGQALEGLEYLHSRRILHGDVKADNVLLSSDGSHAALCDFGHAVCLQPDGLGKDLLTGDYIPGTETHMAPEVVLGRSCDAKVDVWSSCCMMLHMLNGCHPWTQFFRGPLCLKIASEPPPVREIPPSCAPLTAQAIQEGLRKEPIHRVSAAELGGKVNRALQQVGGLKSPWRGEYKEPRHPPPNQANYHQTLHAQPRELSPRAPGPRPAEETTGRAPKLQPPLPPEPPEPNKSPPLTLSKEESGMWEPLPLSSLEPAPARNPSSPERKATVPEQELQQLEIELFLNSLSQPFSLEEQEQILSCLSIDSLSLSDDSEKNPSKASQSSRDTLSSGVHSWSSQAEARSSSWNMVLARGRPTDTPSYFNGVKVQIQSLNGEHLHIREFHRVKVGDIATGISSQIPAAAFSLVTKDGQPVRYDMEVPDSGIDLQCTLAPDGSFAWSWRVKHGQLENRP
Serine/threonine-protein kinase B-raf, sequence (P15056 whole entry): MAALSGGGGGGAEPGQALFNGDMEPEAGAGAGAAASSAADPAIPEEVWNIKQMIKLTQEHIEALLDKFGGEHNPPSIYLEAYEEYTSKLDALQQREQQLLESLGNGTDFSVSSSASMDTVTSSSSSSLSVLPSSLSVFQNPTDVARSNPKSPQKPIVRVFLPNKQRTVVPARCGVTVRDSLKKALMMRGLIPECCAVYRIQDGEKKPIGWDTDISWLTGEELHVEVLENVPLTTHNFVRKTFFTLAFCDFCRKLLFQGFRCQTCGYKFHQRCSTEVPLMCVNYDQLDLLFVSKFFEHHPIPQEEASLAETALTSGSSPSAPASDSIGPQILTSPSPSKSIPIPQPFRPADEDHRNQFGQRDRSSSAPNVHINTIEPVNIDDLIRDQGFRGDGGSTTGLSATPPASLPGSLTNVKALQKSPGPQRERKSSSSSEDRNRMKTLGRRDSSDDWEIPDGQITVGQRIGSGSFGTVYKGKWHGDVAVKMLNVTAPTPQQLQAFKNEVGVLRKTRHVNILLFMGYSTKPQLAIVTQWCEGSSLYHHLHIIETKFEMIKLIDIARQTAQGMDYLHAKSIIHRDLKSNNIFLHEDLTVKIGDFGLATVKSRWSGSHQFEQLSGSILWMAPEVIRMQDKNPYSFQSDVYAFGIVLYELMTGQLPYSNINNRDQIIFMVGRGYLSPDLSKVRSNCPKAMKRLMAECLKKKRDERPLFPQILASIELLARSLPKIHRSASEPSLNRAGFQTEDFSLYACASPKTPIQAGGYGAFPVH

By IC50 is commonly meant the concentration that gives 50% inhibition. As to `CC(=O)n1nc(C)c(-c2ccc(Cl)c(Cl)c2)c1N`, the inhibition entry in data set [1] is “inactive”. Also, the IC50 in data set [2], in data set [4], in data set [5], in data set [6] and in data set [7] was above 100 µM throughout. The viability at 6 h, 100 µM in data set [3] was at least 80%.

Values taken from ChEMBL document CHEMBL4257503, “N-Acetyl-3-aminopyrazoles block the non-canonical NF-kB cascade by selectively inhibiting NIK” (Medchemcomm, 2018).
